Source: PubChem (several laboratories)
bovine MsrA act – activates bovine MsrA enzyme; activation, % at 10.6 µM; purified bovine MsrA, absorbance read-out; actives 0.3% (n = 360,000); in the data active = activation above about 7.5%;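 note: 0% = vehicle and 100% = reference activator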
MsrA inhibitor – bovine MsrA inhibition; purified bovine MsrA, absorbance read-out; inhibition, % at 15.5 µM; actives 0.75% (n = 360,000); in the data active = inhibition above about 4.5%;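 note: 0% = vehicle wells with enzyme and 100% = reference inhibitor wells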
GalR3 antag – human GalR3 antagonism. O60755. HEK293 GalR3-CNG cAMP membrane potential fluorescence; galR3 body fused to GalR1 C-terminus. inhibition, % at 3 µM. actives 0.44% (n = 360,000);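 active = inhibition above the screen-wide average plus 3 SD, cut at about 13% in these data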;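 note: forskolin and galanin both at EC90 stimulate the cells; cAMP rise reported by CNG channel membrane potential dye signal; 0% = forskolin plus galanin with DMSO and 100% = forskolin alone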
NR2E3 ag-1 – human photoreceptor-specific nuclear receptor agonism; actives 0.35% (n = 360,000); inhibition of corepressor binding, % at 3.98 µM; Q9Y5X4; CHO-S Gal4-NCOR/VP16-NR2E3 two-hybrid, luciferase;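 active = inhibition above the mean of all tested compounds plus 3 SD, cut at about 70% in these data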;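 note: 0% = DMSO with NR2E3 transfected cells and 100% = cells lacking NR2E3 construct; higher means lower luciferase signal from less NR2E3 corepressor binding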
Target sequence (Q9Y5X4 whole entry, looked up, the tested form may be a part): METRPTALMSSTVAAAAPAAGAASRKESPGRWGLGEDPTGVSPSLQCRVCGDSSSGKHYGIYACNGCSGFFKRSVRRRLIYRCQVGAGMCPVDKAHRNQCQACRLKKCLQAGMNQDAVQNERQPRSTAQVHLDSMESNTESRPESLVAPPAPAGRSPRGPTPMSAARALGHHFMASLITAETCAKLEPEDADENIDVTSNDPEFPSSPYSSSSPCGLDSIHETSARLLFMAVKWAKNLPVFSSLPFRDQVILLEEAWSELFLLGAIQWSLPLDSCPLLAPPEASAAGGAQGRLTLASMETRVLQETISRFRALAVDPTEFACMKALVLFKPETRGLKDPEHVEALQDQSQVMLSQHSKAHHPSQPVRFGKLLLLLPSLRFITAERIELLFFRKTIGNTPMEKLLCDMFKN
NR2E3 ag-2 – activates human photoreceptor nuclear receptor NR2E3. actives 0.12% (n = 320,000). GST-NR2E3/biotin-RetCOR TR-FRET, 1536-well. Q9Y5X4. AID 2300. inhibition of corepressor binding, % at 4.78 µM;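 active = percent inhibition above the cutoff of mean plus 3 SD of all tested compounds, set per screening campaign, cut at about 20% in these data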;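 note: 0% = DMSO wells and 100% = biotin wells as full block of FRET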
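System: GST-tagged NR2E3 plus biotinylated RetCOR corepressor; Buffer or medium: pH 7.5 Tris-based buffer; Probe or stimulus: RetCOR corepressor, biotinylated, 7 nM; Doses: compound at 4.8 µM, single dose; Schedule: 5 h incubation at 4 °C; Technique: time-resolved FRET; Evaluation: percent inhibition of TR-FRET ratio; Replication: one well per compound, singlicate testing.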
NadD block – inhibitors of Staphylococcus aureus NadD. purified NadD enzyme, colorimetric absorbance read-out. inhibition, % at 20 µM. actives 0.78% (n = 360,000). AID 602399; in the data active = inhibition above about 26%
The depositor's hits bear a star; . = no result shown. Only some compounds are listed: those with a hit (about 2.5% of all), similar ones and a draw of the others.

SMILES	bovine MsrA act	MsrA inhibitor	GalR3 antag	NR2E3 ag-1	NR2E3 ag-2	NadD block
O=C(Nc1cccc(C(=O)N2CCOCC2)c1)c1ccccc1	1	0	0	-5	1	0
CCOC(=O)c1sc(C)c2c(=O)n(CCc3ccccc3)nnc12	-2	-1	-4	-16	0	-4
O=C(COC(=O)Cc1c(Cl)cccc1Cl)NCC1CCCO1 (stereo unspecified)	-6	-1	14*	-6	-2	-7
COc1cccc(OCc2cc(C3Nc4ccccc4C(=O)N3Cc3ccco3)ccc2OC)c1 (stereo unspecified)	-7	1	-4	-15	.	31*
CC(C)C(=O)NNC(=O)CSc1nnc(-c2ccccc2)c(-c2ccccc2)n1	2	1	-5	-1	0	1
COc1cccc(/C(O)=C2/C(=O)C(=O)N(c3cc(C)on3)C2c2cccs2)c1 (stereo unspecified)	-3	5.0*	-3	12	5	5
Cc1[nH]c2ccccc2c1/C=N/n1cnnc1	-2	2	-1	-4	6	-6
O=c1c2c(n3nnnc3n1-c1ccccc1)-c1ccccc1CC21CCCC1	-3	0	14*	4	2	4
O=c1c2ccccc2oc2cc(NCCCN3CCOCC3)ccc12	-3	4.6*	-5	-44	10	-3
COC(=O)c1ccc(C(=O)N2CCCC(N3CCN(c4ccccc4)CC3)C2)nc1 (stereo unspecified)	-2	-1	0	1	-2	0
Cc1ccccc1-n1c(-c2ccco2)n[nH]c1=S	1	0	-1	-14	0	-2
COc1cccc(OC)c1C(=O)NC(C)c1ccccc1 (stereo unspecified)	-2	0	-3	-15	3	-3
CC(=O)Nc1cc2c(cc1NC(=O)Cn1nc(-c3ccccc3F)ccc1=O)OCCO2	-2	3	-8	-22	2	1
CC1=C(SCc2ccccc2)C(=O)c2ccccc2C1=O	1	21*	-6	21	.	14
O=C(O)c1ccccc1NC(=O)C(c1ccccc1)c1ccccc1	-3	1	-3	-2	-1	-1
C#CCOCCOCCOCCNc1nc(N2CCN(C(=O)CCCCCCCCCCNC(=O)[C@H]([C@@H](C)CC)n3cc(CCCCCN)nn3)CC2)nc(N2CCN(C(=O)CCCCCCCCCCNC(=O)[C@H]([C@@H](C)CC)n3cc(CCCCN=C(N)N)nn3)CC2)n1	-6	.	.	25	2	48*
O=c1cc(Cc2ccccc2)[nH]c(=S)[nH]1	2	1	0	-25	-1	-4
COc1cccc2c1C(=O)c1c(O)c3c(c(O)c1C2=O)C[C@@](O)(C(=O)CO)C[C@@H]3OC1CC(N)C(O)C(C)O1 (stereo partly specified)	-2	0	-9	-65	.	53*
COc1cc(/C=C2\C(=N)N3N=C(S(C)(=O)=O)SC3=NC2=O)cc(OC)c1OCCOc1ccc(C)cc1	-2	1	-6	-10	4	30*
COCCNC(=S)N=Nc1c(O)[nH]c2c(C)cc(C)cc12	-1	1	2	-17	-1	5
CCCCn1c(N)c(N(CCC(C)C)C(=O)COC(=O)c2cccnc2SC)c(=O)[nH]c1=O	-1	0	1	-32	.	3
Cc1cc(C)n(-c2nc(NC(C)(C)C)nc(NC(C)(C)C)n2)n1	-4	0	-5	105*	-1	-4
CC(=O)OC(C=C(C)C)C/C(C)=C/COc1c2ccoc2cc2oc(=O)ccc12 (stereo unspecified)	-8	13*	-2	15	.	11
C=CCNc1oc(-c2cccc(Cl)c2)nc1C#N	-3	0	-8	-47	.	-2
Cc1ccc(/C=N/NC(=O)c2ccc(OC3CCCC3)cc2)o1	-5	4.6*	-3	-7	.	-1
SMILES	bovine MsrA act	MsrA inhibitor	GalR3 antag	NR2E3 ag-1	NR2E3 ag-2	NadD block
Cc1ccc(Nc2nc3ccccc3n3cnnc23)cc1Cl	-12	0	-8	14	3	-1
COc1ccc2[nH]c3c(C)c4ccncc4c(C)c3c2c1	2	0	1	-4	-7	36*
O=C(O)CCN1C(=O)/C(=C/c2cn(-c3ccccc3)nc2-c2cccs2)SC1=S	-4	2	-2	-19	.	31*
COC(=O)CSc1nc(N)c2c3c(sc2n1)C(c1ccccc1)SC(c1ccccc1)C3 (stereo unspecified)	-4	.	.	7	0	50*
O=C(COC(=O)c1ccccc1[N+](=O)[O-])NCCCc1ccccc1	-9	1	-11	3	2	-7
CCOC(=O)c1ccc(N2C(=O)Cc3ccccc3C2=O)cc1	-4	0	-8	9	0	4
CC(C)c1ccc(S(=O)(=O)/N=C2/C=C(Sc3ncn[nH]3)C(=O)c3ccccc32)cc1	3	.	.	67	7	83*
COc1cc(CNc2ncnc3c2ncn3[C@H]2CN(Cc3ccc(F)cc3)C[C@@H](CO)O2)cc(OC)c1OC	-5	-1	-7	0	.	-1
COC(=O)c1nn(-c2ccc(-c3ccccc3)cc2)cc1O	2	0	-6	78*	1	-10
COc1cccc(N=Nc2c(N)[nH]n3c(=O)cc(-c4ccccc4)nc23)c1	-4	0	0	13	0	42*
COCc1ccc(C(=O)N2CCCC(Nc3ccc(F)c(F)c3)C2)s1 (stereo unspecified)	-3	2	-2	-18	0	3
Cc1nn(C)c(C)c1NC(=O)COc1ccc(Cl)cc1Br	-3	-1	53*	17	-4	-3
C#CCOCCOCCOCCNc1nc(N2CCN(C(=O)CCCCCCCCCCNC(=O)Cn3cc(CCCCCN)nn3)CC2)nc(N2CCN(C(=O)CCCCCCCCCCNC(=O)[C@H]([C@@H](C)CC)n3cc(CCCCN=C(N)N)nn3)CC2)n1	-4	.	.	21	-3	43*
CCOC(=O)c1ccc(Nc2ccc(C(C)=O)cc2)cc1	-5	1	-6	-132	.	-7
O=[N+]([O-])c1ccc(/C=N/n2cnc3ccccc32)s1	18*	2	-5	-43	5	-7
Cc1ccc(N2CCN(C3=NC(=O)/C(=C\c4cn[nH]c4-c4ccccc4)S3)CC2)cc1	-3	1	-7	-18	-3	42*
Cc1cc(=O)[nH]c2c1c(=O)[nH]n2C1CC(C)N(C)CC1C (stereo unspecified)	1	2	0	-17	0	-5
O=C(O)CCCCCN1C(=O)/C(=C\c2cn(-c3ccccc3)nc2-c2cccs2)SC1=S	-3	1	-7	-4	1	32*
Cc1[nH]n2c(=O)cc(C(C)C)nc2c1-c1ccccc1	-6	0	1	7	0	2
C=CCn1c(-c2csc(-c3ccc(Cl)cc3)n2)n[nH]c1=S	-1	0	3	-19	-5	1
CN(C)c1ccc(/C=N\NC(=O)c2csnn2)cc1	-14	7.3*	6	-48	-4	6
